Assay results taken from paper PMC9178606 (ACS Omega, 2022).

What was measured:
[1] = system: LoVo cells; experiment: Cytotoxicity assay; format: cell-based; conditions: Homo sapiens, 24 h; for viability at 200 µg/mL: read-out: % of Viable cells, LoVo cell line of CRC; for IC50: read-out: IC50 LoVo cell line of CRC
Method in brief: (§1)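 Cells exposed 24 h at 37 °C in 5% CO2 to test compound (final 25, 50, 75, 100, 200, 400 μg/mL) in DMEM with 10% FBS. Lactate dehydrogenase released into supernatant measured by end-point assay, OD 550 nm. Viability expressed as percent of medium-only control; 0.1% Triton X-100 was the positive control. Single-point viability at 200 μg/mL, mean ± SD (n = 2). IC50 from viability-versus-concentration plot.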

[2] = biological target: T1, hsPLA2-G-V (Homo sapiens, UniProt P39877); experiment: Anti-phospholipases colorimetric assay, hsPLA2-G-V; format: biochemical
T1 sequence (P39877 21-138): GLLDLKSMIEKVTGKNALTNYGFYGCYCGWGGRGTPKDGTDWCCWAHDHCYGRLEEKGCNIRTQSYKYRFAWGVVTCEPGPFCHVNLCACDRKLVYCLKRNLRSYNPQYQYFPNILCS
Method in brief: (§2)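 Test compound solutions (5−50 μg/mL) mixed with hsPLA2 solution (20 μg/mL, stock) and held 20 min at room temperature. Substrate added: 3.5 mM lecithin, 10 mM CaCl2, 3 mM sodium taurodeoxycholate, 100 mM NaCl, 0.055 mM phenol red, pH 7.6. Hydrolysis followed at 558 nm for 5 min. Percent inhibition taken against a no-compound control; IC50 from standard calibration curves.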

[3] = biological target: T2, hsPLA2-G-IIA (Homo sapiens, UniProt P14555); experiment: Anti-phospholipases colorimetric assay, hsPLA2-G-IIA; format: biochemical
T2 sequence (P14555 21-144): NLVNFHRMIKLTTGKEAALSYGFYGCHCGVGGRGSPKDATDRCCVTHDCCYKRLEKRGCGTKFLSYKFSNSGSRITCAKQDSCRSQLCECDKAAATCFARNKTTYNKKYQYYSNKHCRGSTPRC

[4] = system: HCT-116 cells; experiment: Cytotoxicity assay; format: cell-based; conditions: Homo sapiens, HCT-116, 24 h, read-out: IC50 HCT-116 cell line of CRC
Method in brief: as §1

[5] = biological target: T3, α-amylase (Homo sapiens, UniProt P04746); experiment: In vitro α-amylase inhibitory activity; format: biochemical
T3 sequence (P04746 16-511): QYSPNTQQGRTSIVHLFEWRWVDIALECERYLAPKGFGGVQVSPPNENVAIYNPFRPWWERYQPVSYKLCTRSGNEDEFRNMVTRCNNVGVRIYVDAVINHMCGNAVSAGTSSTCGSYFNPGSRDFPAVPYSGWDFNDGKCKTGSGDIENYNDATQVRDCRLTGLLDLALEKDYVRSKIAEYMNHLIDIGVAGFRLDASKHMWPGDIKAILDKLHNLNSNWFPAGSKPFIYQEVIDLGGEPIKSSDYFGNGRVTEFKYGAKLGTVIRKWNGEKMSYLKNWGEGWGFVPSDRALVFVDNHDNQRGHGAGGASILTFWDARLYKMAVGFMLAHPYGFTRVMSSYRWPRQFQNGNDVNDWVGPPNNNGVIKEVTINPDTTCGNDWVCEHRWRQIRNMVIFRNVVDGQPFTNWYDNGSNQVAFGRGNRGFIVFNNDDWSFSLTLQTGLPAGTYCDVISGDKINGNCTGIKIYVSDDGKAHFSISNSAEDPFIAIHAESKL
Method in brief: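 Labtest amylase substrate (diluted 1:1 in water) added; first read at 620 nm after 8 min. Final read after another 5 min at 37 °C. Inhibition calculated from the change between initial and final absorbance relative to control; IC50 from standard curve.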

[6] = biological target: xanthine oxidoreductase (Bos taurus, UniProt P80457); experiment: In vitro xanthine oxidoreductase inhibitory activity; format: biochemical
[7] = biological target: cathepsin-B (Homo sapiens, UniProt P07858); experiment: Anti-proteases assay; format: biochemical
Method in brief: (§3)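 Enzyme preincubated with test compound (5−75 μg/mL) for 15 min at 37 °C, then 1% casein substrate added for 30 min at 37 °C. Reaction stopped with 5% trichloroacetic acid and centrifuged (12,000 rpm, 15 min). Filtrate absorbance read at 280 nm. Percent inhibition taken against control; IC50 from standard curve. Protease inhibitor cocktail was the positive control.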

[8] = biological target: α-glucosidase (Saccharomyces cerevisiae, UniProt P53341); experiment: In vitro α-glucosidase inhibitory activity; format: biochemical, Saccharomyces cereviseae
[9] = biological target: T4, hsPLA2-G-X (Homo sapiens, UniProt O15496); experiment: Anti-phospholipases colorimetric assay, hsPLA2-G-X; format: biochemical
T4 sequence (O15496 43-165): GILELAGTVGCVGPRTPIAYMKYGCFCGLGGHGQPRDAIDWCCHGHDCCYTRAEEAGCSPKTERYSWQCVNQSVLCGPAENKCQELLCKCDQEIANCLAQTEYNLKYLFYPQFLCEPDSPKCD
Method in brief: as §2

[10] = biological target: thrombin (Homo sapiens, UniProt P00734); experiment: Anti-proteases assay; format: biochemical
[11] = biological target: T5, trypsin (Bos taurus, UniProt P00760); experiment: Anti-proteases assay; format: biochemical
T5 sequence (P00760 24-246): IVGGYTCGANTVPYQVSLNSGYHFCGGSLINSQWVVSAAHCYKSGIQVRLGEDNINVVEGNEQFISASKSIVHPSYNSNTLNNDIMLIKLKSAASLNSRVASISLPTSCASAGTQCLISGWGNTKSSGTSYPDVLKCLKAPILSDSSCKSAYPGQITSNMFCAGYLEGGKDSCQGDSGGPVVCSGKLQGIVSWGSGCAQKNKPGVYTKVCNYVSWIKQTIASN
Method in brief: as §3

[12] = biological target: collagenase; experiment: Anti-proteases assay; format: biochemical; conditions: mean of two determinations ± SD
Method in brief: as §3

Sequence of α-glucosidase (P53341 whole entry): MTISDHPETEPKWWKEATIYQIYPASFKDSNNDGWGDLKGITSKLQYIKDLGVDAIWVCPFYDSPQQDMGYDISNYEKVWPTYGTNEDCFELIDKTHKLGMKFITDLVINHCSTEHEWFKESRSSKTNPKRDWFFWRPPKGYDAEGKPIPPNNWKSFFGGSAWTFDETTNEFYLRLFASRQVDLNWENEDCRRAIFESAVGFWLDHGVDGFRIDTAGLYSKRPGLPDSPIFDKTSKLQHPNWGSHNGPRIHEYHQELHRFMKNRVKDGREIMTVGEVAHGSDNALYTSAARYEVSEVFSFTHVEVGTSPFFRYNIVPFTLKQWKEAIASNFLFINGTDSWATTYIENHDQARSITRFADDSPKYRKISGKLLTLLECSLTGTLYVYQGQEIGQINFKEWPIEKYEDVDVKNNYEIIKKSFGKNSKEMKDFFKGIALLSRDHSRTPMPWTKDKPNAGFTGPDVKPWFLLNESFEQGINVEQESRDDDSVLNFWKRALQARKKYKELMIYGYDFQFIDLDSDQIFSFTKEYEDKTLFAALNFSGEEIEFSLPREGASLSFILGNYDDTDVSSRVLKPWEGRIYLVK
Sequence of xanthine oxidoreductase (P80457 2-1332 limits assumed): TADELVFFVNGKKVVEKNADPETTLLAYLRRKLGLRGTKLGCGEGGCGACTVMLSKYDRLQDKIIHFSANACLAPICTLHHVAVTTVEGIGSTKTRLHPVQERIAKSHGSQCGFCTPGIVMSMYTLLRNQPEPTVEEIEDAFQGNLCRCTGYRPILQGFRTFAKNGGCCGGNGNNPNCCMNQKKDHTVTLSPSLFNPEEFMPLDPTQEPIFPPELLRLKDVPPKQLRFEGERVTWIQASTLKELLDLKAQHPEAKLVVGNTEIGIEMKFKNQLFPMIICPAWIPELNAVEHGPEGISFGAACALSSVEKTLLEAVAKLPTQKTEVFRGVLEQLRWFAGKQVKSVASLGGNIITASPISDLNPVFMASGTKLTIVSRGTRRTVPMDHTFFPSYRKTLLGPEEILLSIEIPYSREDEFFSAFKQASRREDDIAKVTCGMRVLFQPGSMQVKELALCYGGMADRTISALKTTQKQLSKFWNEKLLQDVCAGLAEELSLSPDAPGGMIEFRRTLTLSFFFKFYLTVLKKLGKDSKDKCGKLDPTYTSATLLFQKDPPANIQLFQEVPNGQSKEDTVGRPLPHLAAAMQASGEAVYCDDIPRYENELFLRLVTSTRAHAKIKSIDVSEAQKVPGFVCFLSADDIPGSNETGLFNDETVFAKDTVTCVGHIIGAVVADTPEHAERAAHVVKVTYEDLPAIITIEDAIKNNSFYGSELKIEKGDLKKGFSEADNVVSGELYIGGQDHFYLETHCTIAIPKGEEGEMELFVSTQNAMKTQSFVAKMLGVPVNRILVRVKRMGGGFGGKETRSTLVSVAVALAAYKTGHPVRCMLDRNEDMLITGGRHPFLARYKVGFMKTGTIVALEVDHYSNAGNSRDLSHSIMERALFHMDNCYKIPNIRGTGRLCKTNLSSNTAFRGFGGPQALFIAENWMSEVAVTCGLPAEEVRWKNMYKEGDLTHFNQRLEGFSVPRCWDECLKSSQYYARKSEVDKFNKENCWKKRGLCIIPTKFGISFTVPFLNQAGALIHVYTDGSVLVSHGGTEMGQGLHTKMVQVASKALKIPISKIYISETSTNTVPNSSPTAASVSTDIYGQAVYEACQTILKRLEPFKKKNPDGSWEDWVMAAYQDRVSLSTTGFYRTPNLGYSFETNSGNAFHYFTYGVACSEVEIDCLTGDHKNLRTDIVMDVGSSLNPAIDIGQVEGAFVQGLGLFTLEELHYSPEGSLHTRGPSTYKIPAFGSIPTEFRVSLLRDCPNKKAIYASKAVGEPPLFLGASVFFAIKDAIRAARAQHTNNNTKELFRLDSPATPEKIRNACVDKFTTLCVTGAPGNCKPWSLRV

Cc1nc2ccccc2c(=O)n1NC(=O)CSc1nc2ccccc2c(=O)n1-c1ccccc1 [Compound 10, N-(2-Methyl-4-oxo-4H-quinazolin-3-yl)-2-(4-oxo-3-phenyl-3,4-dihydroquinazolin-2-ylsulfanyl)acetamide]
viability at 200 µg/mL [1]: 22 ± 1.41%
IC50 [1]: 273 ± 9.04 µM
IC50 [2]: 14.7 ± 0.42 µM
IC50 [3]: 13.8 ± 2.12 µM
IC50 [4]: 230 ± 9.04 µM

COc1ccc2cc(/C=N/n3c(C)nc4ccc(Br)cc4c3=O)ccc2c1 [Compound 3f, (E)-6-Bromo-3-[((6-methoxynaphthalen-2-yl)methylene)amino]-2-methylquinazolin-4(3H)-one]
viability at 200 µg/mL [1]: 58 ± 4.24%
IC50 [5]: 310 ± 10 µM
IC50 [6]: 7.34 ± 0.33 µM
IC50 [7]: 132 µM
IC50 [8]: 12.4 ± 0.83 µM

Cc1nc2ccc(Cl)cc2c(=O)n1NC(=O)CCl [Compound 7b, 2-Chloro-N-(6-chloro-2-methyl-4-oxo-4H-quinazolin-3-yl)acetamide]
IC50 [7]: 31.5 µM
IC50 [3]: 127 ± 2.12 µM

COc1cc(/C=N/n2c(C)nc3ccc(Br)cc3c2=O)ccc1OCc1ccc(Cl)cc1 [Compound 5, (E)-6-Bromo-3-{[4-(4-chlorobenzyloxy)-3-methoxybenzylidene]amino}-2-methyl-3H-quinazolin-4-one]
IC50 [5]: 358 ± 4.95 µM
IC50 [8]: 13.7 ± 1.41 µM

Cc1nc2ccc(Br)cc2c(=O)n1/N=C/c1ccc(C(=O)O)cc1 [Compound 3b, (E)-4-[(6-Bromo-2-methyl-4-oxo-4H-quinazolin-3-ylimino)methyl]benzoic acid]
IC50 [5]: 264 ± 11 µM

O=c1c(O)c(-c2ccc(O)c(O)c2)oc2cc(O)cc(O)c12 [Quercetin, quercetin, reference compound]
IC50 [5]: 407 ± 2.83 µM

COc1cc(/C=N/n2c(C)nc3ccc(Br)cc3c2=O)ccc1O [Compound 3g, (E)-6-Bromo-3-[(4-hydroxy-3-methoxybenzylidene)amino]-2-methyl-3H-quinazolin-4-one]
viability at 200 µg/mL [1]: 16.8 ± 0.35%
IC50 [1]: 206 ± 7.29 µM
IC50 [9]: 14.5 ± 0.92 µM
IC50 [2]: 22.3 ± 0.92 µM
IC50 [4]: 285 ± 9.11 µM

Cc1nc2ccc(Cl)cc2c(=O)n1NC1=NC(=O)CS1 [Compound 8, 6-Chloro-2-methyl-3-(4-oxo-4,5-dihydrothiazol-2-ylamino)-3H-quinazolin-4-one]
viability at 200 µg/mL [1]: 13.5 ± 0.71%
IC50 [1]: 319 ± 11.4 µM
IC50 [10]: 0.729 µM
IC50 [11]: 1.78 µM
IC50 [4]: 449 ± 11.5 µM

COc1cc(NCC(=O)Nn2c(C)nc3ccc(Cl)cc3c2=O)cc(OC)c1OC [Compound 12, N-(6-Chloro-2-methyl-4-oxo-4H-quinazolin-3-yl)-2-(3,4,5-trimethoxyphenylamino)acetamide]
IC50 [5]: 401 ± 6.36 µM

COc1cc(/C=N/n2c(C)nc3ccc(C)cc3c2=O)cc([N+](=O)[O-])c1O [Compound 3d, (E)-3-[(4-Hydroxy-3-methoxy-5-nitrobenzylidene)amino]-2,6-dimethylquinazolin-4(3H)-one]
viability at 200 µg/mL [1]: 90.5 ± 3.54%
IC50 [5]: 375 ± 11.5 µM
IC50 [9]: 21.4 ± 2.31 µM
mean IC50 against Collagenase [12]: 57.83 ± 2.69 µg/mL

O=c1c2ccccc2[nH]c(=S)n1-c1ccccc1 [Compound 9, 2-Mercapto-3-phenyl-3H-quinazolin-4-one]
IC50 [2]: 151 ± 2.12 µM
